In ChEMBL document CHEMBL1125414, “A novel class of calcium-entry blockers: the 1[[4-(aminoalkoxy)phenyl]sulfonyl]indolizines” (J Med Chem, 1992):

Assays:
[1] = Displacement of [3H]nitrendipine binding to L-type calcium channel of Guinea pig cerebral cortex membranes; type: tissue-based, Cavia porcellus
[2] = species: Rattus norvegicus; assay: Molar concentration required to block [Ca2+] induced contraction of K+ depolarized rat aorta by 50%; type: functional
Summary of the method: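 Spiral strips of thoracic aorta from male Wistar rats in modified Krebs solution, 95% O2/5% CO2, 37 °C, depolarized preparation. pD2 taken as negative log molar antagonist concentration reducing maximal contraction by 50%.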

| SMILES | IC50 [1] [nM] | IC50 [2] [nM] |
| --- | --- | --- |
| COc1ccc(CCNCCCOc2ccc(S(=O)(=O)c3c(C(C)C)cn4ccccc34)cc2)cc1OC | 1.8 | 5.05 |
| COc1cc(CCN(C)CCCOc2ccc(S(=O)(=O)c3c(C(C)C)cn4ccccc34)cc2)cc(OC)c1 | 0.19 | 2.12 |
| COc1cc(CCN(C)CCCOc2ccc(S(=O)(=O)c3c(C(C)C)cn4ccccc34)cc2)cc(OC)c1OC | 0.6 | 2.24 |
| CCCN(CCC)CCCOc1ccc(S(=O)(=O)c2c(C)cn3ccccc23)cc1 | 648 | 957 |
| COc1ccc(CCN(C)CCCOc2ccc(S(=O)(=O)c3c(C(C)C)cn4ccccc34)cc2)cc1 | 8.7 | 22.6 |
| CC(C)c1cn2ccccc2c1S(=O)(=O)c1ccc(OCCCNCCc2ccccc2)cc1 | 4 | 81.5 |
| CCCCN(CCCC)CCCOc1ccc(S(=O)(=O)c2c(C(C)C)cn3ccccc23)cc1 | 2.1 | 21.6 |
| CCCCN(CCCC)CCCCCOc1ccc(S(=O)(=O)c2c(CC)cn3ccccc23)cc1 | 20 | 97.4 |
| CCCCCN(CCCCC)CCCOc1ccc(S(=O)(=O)c2c(C(C)C)cn3ccccc23)cc1 | 0.89 | 89.6 |
| CCCCN(CCCC)CCCOc1ccc(S(=O)(=O)c2c(C3CCCCC3)cn3ccccc23)cc1 | 113 | 4070 |
| CCCCN(CCCC)CCOc1ccc(S(=O)(=O)c2c(CC)cn3ccccc23)cc1 | 33 | 72.2 |
| CC(C)c1cn2ccccc2c1S(=O)(=O)c1ccc(OCCCN(C)C)cc1 | 201 | 390 |
| CC(C)(C)NCCCOc1ccc(S(=O)(=O)c2c(C(C)(C)C)cn3ccccc23)cc1 | 90 | 443 |
| COc1ccc(CCN(C)CCCCOc2ccc(S(=O)(=O)c3c(C(C)C)cn4ccccc34)cc2)cc1OC | 2.3 | 21.6 |
| COc1ccc(CN(C)CCCOc2ccc(S(=O)(=O)c3c(C(C)C)cn4ccccc34)cc2)cc1OC | 0.62 | 3.18 |
| CC(C)(C)NCCCOc1ccc(S(=O)(=O)c2c(C3CC3)cn3ccccc23)cc1 | 43 | 66.5 |
| CCCCCN(CCCCC)CCCOc1ccc(S(=O)(=O)c2c(CC)cn3ccccc23)cc1 | 6.3 | 62.4 |
| CC(C)c1cn2ccccc2c1S(=O)(=O)c1ccc(OCCCN2CCC(c3ccccc3)CC2)cc1 | 6.6 | 80.9 |
| CC(C)c1cn2ccccc2c1S(=O)(=O)c1ccc(OCCCN2CCN(c3ccccc3)CC2)cc1 | 14 | 205 |
| CCCCCCCCN(CCCCCCCC)CCCOc1ccc(S(=O)(=O)c2c(C(C)C)cn3ccccc23)cc1 | 6.5 | 30100 |
| CCc1cn2ccccc2c1S(=O)(=O)c1ccc(OCCCN(C)CCc2ccc(OC)c(OC)c2)cc1 |  | 13.4 |
| CCCN(CCC)CCCOc1ccc(S(=O)(=O)c2c(C(C)C)cn3ccccc23)cc1 |  | 102 |
| CCN(CC)CCCOc1ccc(S(=O)(=O)c2c(C(C)C)cn3ccccc23)cc1 | 51 | 228 |
| CCCCN(CCCC)CCCOc1ccc(S(=O)(=O)c2c(C3CC3)cn3ccccc23)cc1 | 2.5 | 10.9 |
| CCc1cn2ccccc2c1S(=O)(=O)c1ccc(OCCCNC(C)(C)C)cc1 | 130 | 413 |
| CCCCN(CCCC)CCCOc1ccc(S(=O)(=O)c2c(C)cn3ccccc23)cc1 | 69 | 162 |

| SMILES | IC50 [1] [nM] | IC50 [2] [nM] |
| --- | --- | --- |
| CCCCc1cn2ccccc2c1S(=O)(=O)c1ccc(OCCCN(CCC)CCC)cc1 | 129 | 570 |
| CCCCN(CCCOc1ccc(S(=O)(=O)c2c(C(C)C)cn3ccccc23)cc1)CCc1ccc(OC)c(OC)c1 | 0.84 | 18.7 |
| COc1ccc(NCCCOc2ccc(S(=O)(=O)c3c(C(C)C)cn4ccccc34)cc2)cc1OC | 383 | 396 |
| CCCCN(CCCC)CCCCOc1ccc(S(=O)(=O)c2c(C(C)C)cn3ccccc23)cc1 | 1.3 | 20.2 |
| CCCCN(CCCC)CCCOc1ccc(S(=O)(=O)c2c(CCC)cn3ccccc23)cc1 | 14 | 54.3 |
| COc1ccc(CNCCCOc2ccc(S(=O)(=O)c3c(C(C)C)cn4ccccc34)cc2)cc1OC | 1.2 | 13 |
| CCN(CC)CCCOc1ccc(S(=O)(=O)c2c(C)cn3ccccc23)cc1 |  | 3390 |
| COc1ccc(CCN(C)CCCOc2ccc(S(=O)(=O)c3c(C4CC4)cn4ccccc34)cc2)cc1OC | 0.74 | 3.9 |
| CCCCN(CCCC)CCCOc1ccc(S(=O)(=O)c2c(CC)cn3ccccc23)cc1 | 14 | 31.3 |
| COc1cccc(CCN(C)CCCOc2ccc(S(=O)(=O)c3c(C(C)C)cn4ccccc34)cc2)c1 | 2.6 | 7.86 |
| CCc1cn2ccccc2c1S(=O)(=O)c1ccc(OCCCNCCc2ccc(OC)c(OC)c2)cc1 | 4.6 | 11 |
| CC(C)c1cn2ccccc2c1S(=O)(=O)c1ccc(OCCCNC(C)(C)C)cc1 | 17.2 | 41.8 |
| CCCCc1cn2ccccc2c1S(=O)(=O)c1ccc(OCCCN(CCCC)CCCC)cc1 | 22 | 284 |
| CC(C)c1cn2ccccc2c1S(=O)(=O)c1ccc(OCCCNCc2ccccc2)cc1 | 4.5 | 22.8 |
| CCCCN(CCCC)CCCCOc1ccc(S(=O)(=O)c2c(CC)cn3ccccc23)cc1 | 4.6 | 33.3 |
| COc1ccc(CN(C)CCCCOc2ccc(S(=O)(=O)c3c(C(C)C)cn4ccccc34)cc2)cc1OC | 4.5 | 14.6 |
| COc1cc(CCNCCCOc2ccc(S(=O)(=O)c3c(C(C)C)cn4ccccc34)cc2)cc(OC)c1 | 0.53 | 2.32 |
| CCc1cn2ccccc2c1S(=O)(=O)c1ccc(OCCCN2CCCCC2)cc1 | 274 | 357 |
| COc1ccc(CN(C)CCCOc2ccc(S(=O)(=O)c3c(C4CC4)cn4ccccc34)cc2)cc1OC | 1.9 | 4.7 |
| CCCCN(CCCC)CCCOc1ccc(S(=O)(=O)c2c(-c3ccccc3)cn3ccccc23)cc1 | 156 | 1620 |
| CCCCN(CCCC)CCCOc1ccc(S(=O)(=O)c2c(C(C)(C)C)cn3ccccc23)cc1 | 9.6 | 51.9 |
| CCCN(CCC)CCCOc1ccc(S(=O)(=O)c2c(CC)cn3ccccc23)cc1 | 181 | 150 |
| COc1ccc(CCN(C)CCCC(C#N)(c2ccc(OC)c(OC)c2)C(C)C)cc1OC (stereo unspecified) | 38 | 47.1 |
| COc1ccc([C@@H]2Sc3ccccc3N(CCN(C)C)C(=O)[C@@H]2OC(C)=O)cc1 [DILTIAZEM] | 59 | 303 |
| COc1ccc(CCN(C)CCCOc2ccc(S(=O)(=O)c3c(C(C)C)cn4ccccc34)cc2)cc1OC [FANTOFARONE] | 0.61 | 5.6 |
| COC(=O)C1=C(C)NC(C)=C(C(=O)OC)C1c1ccccc1[N+](=O)[O-] [NIFEDIPINE] | 2.5 | 1.16 |
